In ChEMBL document CHEMBL1137238, “The synthesis and SAR of 2-amino-pyrrolo[2,3-d]pyrimidines: a new class of Aurora-A kinase inhibitors” (Bioorg Med Chem Lett, 2006):
pIC50: −log10 of the molar value.

What was measured:
[1] = biological target: T1, Cyclin-dependent kinase 4 (Homo sapiens, UniProt P11802); assay: Inhibition of retinoblastoma phosphorylation by CDK4; type: functional
Summary of the method: (§1)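 Purified CDK4 incubated with compounds and retinoblastoma protein substrate in 100 mM Hepes pH 7.5, 75 mM NaCl, 2 mM DTT, 10 mM MgCl2, 30 μM ATP. Stopped after 35 min. Rb phosphorylation at Ser795 measured colorimetrically with a phospho-specific antibody.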

[2] = biological target: Cyclin-dependent kinase 1 (Homo sapiens, UniProt P06493); assay: Inhibition of CDK1
Chain of Cyclin-dependent kinase 1 (P06493 whole entry): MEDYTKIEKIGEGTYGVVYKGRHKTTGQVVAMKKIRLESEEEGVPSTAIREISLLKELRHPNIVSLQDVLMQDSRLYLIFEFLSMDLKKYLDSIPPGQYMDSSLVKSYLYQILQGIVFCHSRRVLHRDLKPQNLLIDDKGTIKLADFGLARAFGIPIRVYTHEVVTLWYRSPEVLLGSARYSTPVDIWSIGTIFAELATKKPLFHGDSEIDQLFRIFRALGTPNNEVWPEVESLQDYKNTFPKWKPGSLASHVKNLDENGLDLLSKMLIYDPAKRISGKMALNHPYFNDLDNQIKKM

[3] = biological target: BDNF/NT-3 growth factors receptor (Homo sapiens, UniProt Q16620); assay: Inhibition of TrkB
Chain of BDNF/NT-3 growth factors receptor (Q16620 whole entry): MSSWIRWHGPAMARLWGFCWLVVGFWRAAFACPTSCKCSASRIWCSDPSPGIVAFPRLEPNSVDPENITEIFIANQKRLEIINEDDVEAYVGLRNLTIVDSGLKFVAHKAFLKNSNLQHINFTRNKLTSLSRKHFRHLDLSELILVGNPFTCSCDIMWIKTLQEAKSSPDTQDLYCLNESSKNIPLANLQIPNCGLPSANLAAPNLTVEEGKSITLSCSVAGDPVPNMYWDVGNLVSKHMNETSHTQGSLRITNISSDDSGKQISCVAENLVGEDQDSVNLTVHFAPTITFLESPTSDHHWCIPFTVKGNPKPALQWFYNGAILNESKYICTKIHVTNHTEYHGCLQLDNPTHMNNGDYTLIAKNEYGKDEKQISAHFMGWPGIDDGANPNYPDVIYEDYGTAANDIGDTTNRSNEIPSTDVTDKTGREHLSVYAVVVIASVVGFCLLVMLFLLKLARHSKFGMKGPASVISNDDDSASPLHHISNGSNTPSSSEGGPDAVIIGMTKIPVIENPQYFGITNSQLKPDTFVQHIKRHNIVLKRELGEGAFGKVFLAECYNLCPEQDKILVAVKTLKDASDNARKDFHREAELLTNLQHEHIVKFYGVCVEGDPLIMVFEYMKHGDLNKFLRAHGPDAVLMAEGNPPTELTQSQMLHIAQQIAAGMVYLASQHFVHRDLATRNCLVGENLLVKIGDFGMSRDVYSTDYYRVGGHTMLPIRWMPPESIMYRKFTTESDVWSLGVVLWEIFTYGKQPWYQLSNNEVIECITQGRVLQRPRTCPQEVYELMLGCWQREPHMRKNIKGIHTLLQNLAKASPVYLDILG

[4] = biological target: Platelet-derived growth factor receptor (Homo sapiens, UniProt P09619+P16234); assay: Inhibition of PDGFR; type: protein-complex assay
[5] = biological target: Aurora kinase A (Mus musculus) (UniProt P97477); assay: Inhibition of Aurora-A
Chain of Aurora kinase A (Mus musculus) (P97477 whole entry, looked up): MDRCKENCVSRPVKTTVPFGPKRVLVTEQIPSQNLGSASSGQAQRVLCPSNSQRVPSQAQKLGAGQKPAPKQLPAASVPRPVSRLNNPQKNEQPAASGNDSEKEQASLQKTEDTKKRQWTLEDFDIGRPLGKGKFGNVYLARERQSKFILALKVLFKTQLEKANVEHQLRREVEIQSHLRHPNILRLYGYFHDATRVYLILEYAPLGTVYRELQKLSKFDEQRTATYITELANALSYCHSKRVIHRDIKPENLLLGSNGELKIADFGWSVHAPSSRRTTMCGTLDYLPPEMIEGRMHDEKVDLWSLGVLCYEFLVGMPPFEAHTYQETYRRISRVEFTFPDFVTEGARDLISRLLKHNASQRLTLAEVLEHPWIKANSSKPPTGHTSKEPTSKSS

Insulin receptor = Insulin receptor (Homo sapiens, UniProt P06213); assay: Inhibition of IRK
Chain of Insulin receptor (P06213 28-758 limits assumed): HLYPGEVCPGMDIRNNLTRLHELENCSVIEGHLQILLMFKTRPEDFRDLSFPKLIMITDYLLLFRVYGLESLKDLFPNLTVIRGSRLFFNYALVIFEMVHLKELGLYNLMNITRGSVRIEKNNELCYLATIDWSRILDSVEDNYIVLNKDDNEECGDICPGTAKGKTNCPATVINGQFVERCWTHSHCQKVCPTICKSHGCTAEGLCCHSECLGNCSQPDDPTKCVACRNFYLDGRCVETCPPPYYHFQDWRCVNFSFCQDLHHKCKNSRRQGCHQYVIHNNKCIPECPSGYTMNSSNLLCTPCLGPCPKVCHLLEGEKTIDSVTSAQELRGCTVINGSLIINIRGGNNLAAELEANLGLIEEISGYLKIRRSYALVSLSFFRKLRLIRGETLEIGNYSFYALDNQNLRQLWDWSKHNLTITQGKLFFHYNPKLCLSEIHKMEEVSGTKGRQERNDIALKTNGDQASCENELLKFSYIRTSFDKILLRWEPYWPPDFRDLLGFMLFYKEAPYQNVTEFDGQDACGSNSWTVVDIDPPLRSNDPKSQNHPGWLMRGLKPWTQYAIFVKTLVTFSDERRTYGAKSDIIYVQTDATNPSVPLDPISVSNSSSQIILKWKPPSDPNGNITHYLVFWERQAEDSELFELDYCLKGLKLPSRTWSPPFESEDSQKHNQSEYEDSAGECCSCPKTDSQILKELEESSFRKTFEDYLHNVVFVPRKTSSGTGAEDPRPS
Chain of Insulin receptor (P06213 763-1382 limits assumed): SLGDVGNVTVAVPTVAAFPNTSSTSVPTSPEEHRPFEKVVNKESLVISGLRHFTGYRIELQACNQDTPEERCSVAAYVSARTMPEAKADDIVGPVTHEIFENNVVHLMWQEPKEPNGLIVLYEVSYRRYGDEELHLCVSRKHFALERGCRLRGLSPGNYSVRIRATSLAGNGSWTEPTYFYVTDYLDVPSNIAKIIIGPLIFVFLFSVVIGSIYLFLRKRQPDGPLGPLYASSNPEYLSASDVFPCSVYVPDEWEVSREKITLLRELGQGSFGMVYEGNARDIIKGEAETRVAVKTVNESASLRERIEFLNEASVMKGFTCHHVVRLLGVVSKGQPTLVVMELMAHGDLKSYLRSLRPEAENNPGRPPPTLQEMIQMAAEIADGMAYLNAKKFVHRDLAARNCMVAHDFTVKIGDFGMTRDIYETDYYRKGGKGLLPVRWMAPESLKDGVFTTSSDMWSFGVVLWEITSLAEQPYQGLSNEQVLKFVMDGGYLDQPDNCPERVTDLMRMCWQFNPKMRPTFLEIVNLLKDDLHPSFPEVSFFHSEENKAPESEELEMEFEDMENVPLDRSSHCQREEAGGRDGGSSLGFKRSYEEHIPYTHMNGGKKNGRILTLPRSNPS

[6] = biological target: Proto-oncogene tyrosine-protein kinase Src (Homo sapiens, UniProt P12931); assay: Inhibition of c-src
Chain of Proto-oncogene tyrosine-protein kinase Src (P12931 2-536 limits assumed): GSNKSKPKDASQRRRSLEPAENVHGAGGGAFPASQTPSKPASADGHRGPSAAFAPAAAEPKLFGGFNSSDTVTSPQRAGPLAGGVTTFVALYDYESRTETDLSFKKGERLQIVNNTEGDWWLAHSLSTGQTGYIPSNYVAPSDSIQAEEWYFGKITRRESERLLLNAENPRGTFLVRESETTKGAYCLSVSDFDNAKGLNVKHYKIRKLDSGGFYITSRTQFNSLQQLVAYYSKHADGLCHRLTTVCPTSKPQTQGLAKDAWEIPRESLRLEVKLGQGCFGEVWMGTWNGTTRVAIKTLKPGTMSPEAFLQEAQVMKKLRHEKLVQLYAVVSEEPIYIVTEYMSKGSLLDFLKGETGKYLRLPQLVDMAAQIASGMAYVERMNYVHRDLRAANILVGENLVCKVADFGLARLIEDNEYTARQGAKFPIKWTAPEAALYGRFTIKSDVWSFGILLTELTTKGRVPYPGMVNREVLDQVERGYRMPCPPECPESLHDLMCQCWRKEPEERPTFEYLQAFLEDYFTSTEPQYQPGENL

[7] = biological target: Cyclin-dependent kinase 7 (Homo sapiens, UniProt P50613); assay: Inhibition of CDK7
Chain of Cyclin-dependent kinase 7 (P50613 whole entry): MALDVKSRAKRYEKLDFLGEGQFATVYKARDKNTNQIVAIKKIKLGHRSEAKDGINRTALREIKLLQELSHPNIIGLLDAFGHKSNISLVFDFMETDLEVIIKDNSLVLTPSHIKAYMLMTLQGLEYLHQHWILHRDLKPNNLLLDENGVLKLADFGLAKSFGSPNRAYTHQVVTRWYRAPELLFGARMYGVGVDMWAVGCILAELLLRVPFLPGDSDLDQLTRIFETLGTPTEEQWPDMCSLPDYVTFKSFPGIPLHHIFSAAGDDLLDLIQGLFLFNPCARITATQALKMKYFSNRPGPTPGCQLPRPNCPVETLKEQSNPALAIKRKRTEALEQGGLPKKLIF

[8] = biological target: T1, Cyclin-dependent kinase 4; assay: Inhibition of CDK4; summary of the method: as §1
[9] = biological target: Vascular endothelial growth factor receptor (Homo sapiens, UniProt P17948+P35916+P35968); assay: Inhibition of VEGFR; type: protein assay

T1 sequence (P11802 whole entry): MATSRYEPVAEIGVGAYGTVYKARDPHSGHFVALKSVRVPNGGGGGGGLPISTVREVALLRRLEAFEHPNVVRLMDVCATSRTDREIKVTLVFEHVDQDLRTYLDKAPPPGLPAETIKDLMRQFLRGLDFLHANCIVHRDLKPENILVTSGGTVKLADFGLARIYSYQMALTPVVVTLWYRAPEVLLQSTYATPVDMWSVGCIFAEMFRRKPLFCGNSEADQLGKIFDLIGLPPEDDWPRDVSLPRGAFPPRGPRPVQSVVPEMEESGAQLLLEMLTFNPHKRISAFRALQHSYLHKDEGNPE

pIC50 [1] | SMILES | also measured
5.68 | CN1CCN(c2ccc(Nc3ncc4ccn(C5Cc6ccccc6C5)c4n3)cc2)CC1 | –
5.85 | CN1CCN(c2ccc(Nc3ncc4ccn(-c5cccnc5)c4n3)cc2)CC1 | –
5.70 | CN1CCN(c2ccc(Nc3ncc4ccn(-c5cccc(S(C)(=O)=O)c5)c4n3)cc2)CC1 | –
6.22 | c1cc(N2CCOCC2)ccc1Nc1ncc2ccn(C3CCCCC3)c2n1 | –
7.51 | CN1CCN(c2ccc(Nc3ncc4ccn(C5CCCCC5)c4n3)cc2)CC1 | pIC50 [2]: 5.80; pIC50 [3]: 6.80; pIC50 [4]: 6.54; pIC50 [5]: 7.33; pIC50 (Insulin receptor): 6.00; pIC50 [6]: 6.15; pIC50 [7]: 5.82; pIC50 [8]: 7.51; IC50 [9]: 0.1 µM
6.00 | O=S1(=O)CCN(c2ccc(Nc3ncc4ccn(C5CCCCC5)c4n3)cc2)CC1 | –
6.47 | COc1cccc(-n2ccc3cnc(Nc4ccc(N5CCN(C)CC5)cc4)nc32)c1 | –
7.54 | CN1CCN(c2ccc(Nc3ncc4ccn(C5CC6CCC5C6)c4n3)cc2)CC1 (centres undefined) | –
6.96 | COCCN1CCN(c2ccc(Nc3ncc4ccn(C5CCCCC5)c4n3)cc2)CC1 | –
6.46 | O=C(O)Cc1cccc(Nc2ncc3ccn(C4CCCCC4)c3n2)c1 | –
